Test [1] in a line: (§1) Inhibition of cytochrome bc1 complex in bovine heart mitochondria by NADH oxidase assay. Further details: species or system Bos taurus. The gist of the method: (§2)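 Microtitre-plate assay with beef heart mitochondria at a final 68.8 μg/ml in pH 8.0 phosphate buffer. Compounds were diluted in DMSO (2% final) from a top final concentration of 20 ppm. Plates were preincubated 15 min at room temperature, then NADH was added in pH 8.0 phosphate buffer to a final 200 ppm.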

A further test has as its system Plasmopara viticola. The test is described as follows: Inhibition of Plasmopara viticola cytochrome bc1 complex inoculated in vine plant assessed as lowest drug concentration required to control 100% disease applied to leaf 1 hr prior inoculation measured after 6 to 9 days. In outline:
(§3)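 Spray solutions were made up in reverse osmosis water immediately before use, with Tween 20 at 0.05% by volume final to improve deposit retention. Concentrations tested were 100, 50, 25, 10, 5 and 1 ppm. The breakpoint is the lowest of these six concentrations giving 100% disease control, converted to molar units. Azoxystrobin served as the standard.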

Another test is filed under the species Bos taurus. Described as §1. In outline:
as §2

A further test has as its system Puccinia triticina. Briefly: Inhibition of Puccinia triticina cytochrome bc1 complex inoculated in wheat plant assessed as lowest drug concentration required to control 100% disease applied to leaf 1 hr prior inoculation measured after 6 to 9 days. In outline:
as §3

Test [2] has as its system Blumeria graminis f. sp. tritici. The test is described as follows: Inhibition of Blumeria graminis f. sp. Tritici cytochrome bc1 complex inoculated in wheat plant assessed as lowest drug concentration required to control 100% disease applied to leaf 1 hr prior inoculation measured after 6 to 9 days. The gist of the method:
as §3

In the next test the test system is Phytophthora infestans. Briefly: Inhibition of Phytophthora infestans cytochrome bc1 complex inoculated in tomato plant assessed as lowest drug concentration required to control 100% disease applied to leaf 1 hr prior inoculation measured after 6 to 9 days. In outline:
as §3

Test [3] deals with Mycosphaerella graminicola. Briefly: Inhibition of Mycosphaerella graminicola cytochrome bc1 complex inoculated in wheat plant assessed as lowest drug concentration required to control 100% disease applied to leaf 1 hr prior inoculation measured after 6 to 9 days. The gist of the method: as §3

pIC50: −log10 of the molar value. Calls of active or inactive are those of the source. The rule behind the calls is not given here. A value given as a limit tells only on which side of the number the result lay.

In the case of `CCc1ccc(Oc2ccc(C(=O)NCCOCC(=O)NCC(=O)OC)cc2)cc1`, the negative-log IC50 (pIC50) in test [1] was 6.64.

For the molecule `CCc1ccc(Oc2ccc(C(=O)N[C@H]3C[C@H]3CCC(=O)NCC(=O)OC)cc2)cc1`, in test [1], the pIC50 was 6.05.

Turning to `CCCCCCCCCCCCC(=O)N/C=C\CCCC(=O)NCC(=O)OC`, the negative-log IC50 (pIC50) in test [1] is 7.62. Further, in the test on Plasmopara viticola, the Activity is > 100 µM.

`CCc1ccc(Oc2ccc(Cn3c(=O)oc4ccc(OCC(=O)OC)cc43)cc2)cc1`: in test [1], the pIC50 was 6.85.

With `CCCCCCOc1ccc(C(=O)N/C=C\CCCC(=O)NCC(=O)OC)cc1`, the pIC50 in test [1] is 7.68. Besides, in the test on Plasmopara viticola, the Activity was > 100 µM.

With `CCOc1ccc(Cc2ccc(C(=O)N/C=C\CCCC(=O)NCC(=O)OC)cc2)cc1`, the pIC50 in test [1] was 8.05. For the same molecule, in the test on Plasmopara viticola, the Activity amounted to 25 µM.

Take `CCc1ccc(Cc2ccc(C(=O)N/C=C\CCCC(=O)NCC(=O)OC)cc2)cc1`: the pIC50 in test [1] is 7.80.

Molecule `COC(=O)COc1ccc2oc(=O)n(Cc3ccc(Cc4ccc(I)cc4)cc3)c2c1` had a pIC50 in test [1] of 7.12.

`CCc1ccc(Oc2ccc(C(=O)NCCCCC(=O)NCC(=O)OC)cc2)cc1`: the negative-log IC50 (pIC50) in test [1] was 6.40.

`CCc1ccc(Cc2ccc(Cn3c(=O)oc4ccc(OCC(=O)OC)cc43)cc2)cc1` had a negative logarithm of the IC50 (pIC50) in test [1] of 7.35.

On to `COC(=O)CNC(=O)CCC/C=C\NC(=O)c1ccc(Cc2ccc(Br)cc2)cc1`, for which, in test [1], the pIC50 is 7.77. Besides, the Activity in the test on Plasmopara viticola was determined as 10 µM.

Consider `COC(=O)CNC(=O)CCC/C=C\NC(=O)c1ccc(Cc2ccc(I)cc2)cc1`, for which the pIC50 in test [1] was 7.74.

Consider `CCc1ccc(Cc2ccc(Cn3c(=O)oc4ccc(NCC(=O)OC)cc43)cc2)cc1`, for which, in the test listed under Bos taurus, the result was inactive.

On to `COC(=O)CNC(=O)CCCc1ccccc1NC(=O)CCCCCCCCCc1ccccc1`, for which the result in the test listed under Bos taurus was inactive.

As to `CO/C=C(/C(=O)OC)c1ccccc1Oc1cc(Oc2ccccc2C#N)ncn1` [AZOXYSTROBIN], the pIC50 in test [1] was 6.92. The Activity (in the test with Puccinia triticina; in test [2]; in the test on Plasmopara viticola; in the test on Phytophthora infestans; in test [3]) was < 1.8 µM each time.

In the case of `COC(=O)CNC(=O)/C=C\C/C=C\NC(=O)/C=C(C)/C=C/[C@H](C)[C@H](OC)[C@H](C)[C@H](/C=C/c1ccccc1)OC` [CROCACIN A], the pIC50 in test [1] is 7.25. Besides, the Activity in the test with Puccinia triticina was 45 µM; in test [2], > 180 µM; with Plasmopara viticola, 45 µM; in the test with Phytophthora infestans it was > 180 µM; in test [3], > 180 µM.

With `COC(=O)CNC(=O)CCC/C=C\NC(=O)/C=C(C)/C=C/[C@H](C)[C@H](OC)[C@H](C)[C@H](/C=C/c1ccccc1)OC` [CROCACIN D], the pIC50 in test [1] was 7.44. The Activity in the test with Puccinia triticina is 9 µM; in test [2], > 180 µM; in the test on Plasmopara viticola, 25 µM; in the test with Phytophthora infestans, 45 µM; in test [3], 45 µM.

Take `C/C=C(C)/C=C/C=C/[C@H](OC)[C@@H](C)[C@@H](OC)[C@@H](C)CCc1oc2c(O)c(OC)cc(OC)c2c(=O)c1C` [STIGMATELLIN]: the negative logarithm of the IC50 (pIC50) in test [1] is 7.09. The Activity was > 180 µM with Puccinia triticina; > 180 µM in test [2]; 180 µM in the test on Plasmopara viticola; > 180 µM in the test on Phytophthora infestans; > 180 µM in test [3].

One may read the pIC50 as the negative decadic logarithm of the IC50, by convention in mol/L. A low value points to a high IC50.

(Values after ChEMBL document CHEMBL1140211, “The role of molecular modeling in the design of analogues of the fungicidal natural products crocacins A and D” (Bioorg Med Chem, 2008).)
